Experiments:
HeLa [1] = assay: Cytotoxicity against human HeLa cells assessed as inhibition of cell viability after 72 hrs by alamar blue assay; type: functional, cell-based
Outline: (§1)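 HeLa and PC3 cells grown in RPMI with 10% FBS and penicillin/streptomycin, 37 °C, 5% CO2; 1000 cells/well adhered overnight. Ten-point dilutions, final 100 μM to 3 nM, 1% DMSO, triplicate; 72 h exposure. Alamar blue added (10% final), fluorescence ex 535/em 590 nm. IC50 by nonlinear regression; IC50 or % inhibition at 100 μM as mean SD of two independent experiments.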

NFF [2] = assay: Cytotoxicity against human NFF cells assessed as inhibition of cell viability after 72 hrs by alamar blue assay; type: functional, cell-based
Outline: (§2)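 NFF fibroblasts grown in DMEM with 10% FBS and penicillin/streptomycin, 37 °C, 5% CO2; 1000 cells/well seeded and adhered overnight. Compounds tested in ten-point series, final 100 μM to 3 nM, 1% DMSO, triplicate wells; 72 h incubation. Readout by Alamar blue (10% final), ex 535/em 590 nm. IC50 by nonlinear regression; IC50 or % inhibition at 100 μM as mean SD, two independent experiments.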

PC-3 [3] = assay: Cytotoxicity against human PC3 cells assessed as inhibition of cell viability after 72 hrs by alamar blue assay; type: functional, cell-based; conditions: PC-3, 72 h; outline: as §1
HeLa [4] = assay: Cytotoxicity against human HeLa cells assessed as inhibition of cell viability at 100 uM after 72 hrs by alamar blue assay; type: functional; outline: as §1
PC-3 [5] = assay: Cytotoxicity against human PC3 cells assessed as inhibition of cell viability at 100 uM after 72 hrs by alamar blue assay; type: functional; conditions: PC-3, 72 h; outline: as §1
NFF [6] = assay: Cytotoxicity against human NFF cells assessed as inhibition of cell viability at 100 uM after 72 hrs by alamar blue assay; type: functional; outline: as §2

Structure (SMILES) | IC50 (HeLa [1]) [µM] | IC50 (NFF [2]) [µM] | IC50 (PC-3 [3]) [µM] | inhibition at 100 µM (HeLa [4]) [%] | inhibition at 100 µM (PC-3 [5]) [%] | inhibition at 100 µM (NFF [6]) [%]
COc1ccc(C/C(=N\O)C(=O)NC[C@@H](O)c2cc(Br)c(OCCCN(C)C)c(Br)c2)cc1Br | 19 | 16 | 4.9 | – | – | –
CN(C)CCCOc1c(Br)cc([C@H]2CNC(=O)O2)cc1Br | – | – | – | 44 | 35 | 29
COC1=C(Br)[C@H](O)[C@@]2(C=C1Br)CC(C(=O)NCCCc1cnc(N)[nH]1)=NO2 [AEROPHOBIN 2] | – | – | – | 20 | 66 | 25
COC1=C(Br)[C@H](O)[C@@]2(C=C1Br)CC(C(=O)NCC(O)c1cc(Br)c(OC[C@H]3CNC(=O)O3)c(Br)c1)=NO2 (stereo not given in full) [FOSTULARIN 2] | 40 | – | – | – | 73 | 68
COC1=C(Br)[C@H](O)[C@@]2(C=C1Br)CC(C(=O)NCC(O)c1cc(Br)c(OC[C@H](O)CNC(=O)C3=NO[C@]4(C=C(Br)C(OC)=C(Br)[C@@H]4O)C3)c(Br)c1)=NO2 (stereo not given in full) [FOSTULARIN 3] | – | – | – | 46 | 60 | 48

— ChEMBL document CHEMBL2331272, “Bromotyrosine alkaloids from the Australian marine sponge Pseudoceratina verrucosa” (J Nat Prod, 2013)
